Columns and labels:
[1] = Half life in Sprague-Dawley rat lung at 1 umol/kg, it administered as micronized powder measured up to 24 hrs post dose by electrospray LC-MS analysis; assay type: ADME, tissue-based; conditions: inhaled or intranasal
In short: (§1)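 Sprague-Dawley rats (250−400 g) dosed intratracheally with micronized dry powder blended with coarse lactose, delivered by insufflator under isoflurane anaesthesia. Blood collected in heparinized tubes and spun at 1200g for 15 min. Lung sampled at 0.25, 1, 2, 4, 8, 16 and 24 h, n = 3 per time point.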

[2] = Tmax in Sprague-Dawley rat lung at 1 umol/kg, it administered as micronized powder measured up to 24 hrs post dose by electrospray LC-MS analysis; assay type: ADME, tissue-based; conditions: inhaled or intranasal; in short: as §1
[3] = Tmax in Sprague-Dawley rat plasma at 1 umol/kg, it administered as micronized powder measured up to 24 hrs post dose by electrospray LC-MS analysis; assay type: ADME, cell-free; conditions: inhaled or intranasal; in short: as §1
Rattus norvegicus = assay: Anti-inflammatory activity in OVA-induced airway inflammation Brown Norway rat model assessed inhibition of eosinophils recruitment in bronchoalveolar lavage fluid administered intratracheally as powder formulation 2 hrs before aerosolized OVA challenge measured at 24 hrs post aerosolized OVA challenge; assay type: functional; conditions: for ED50: inhaled or nasal
In short: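 Male Brown Norway rats sensitized i.p. with OVA (1 mg/rat) plus Al(OH)3 (100 mg/rat) in saline on 3 consecutive days. Challenged 2–3 weeks later with nose-only 1% OVA aerosol for 30 min. Lactose-blended dry powder (10 mg/kg total powder) insufflated intratracheally; dose taken from needle weight difference. BAL with 3 × 4 mL HBSS/EDTA/HEPES at 24 h; total and differential counts by automated counter. ED50 from fitted dose–response curve.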

Lung [4] = assay: Cmax in Sprague-Dawley rat lung at 1 umol/kg, it administered as micronized powder measured up to 24 hrs post dose by electrospray LC-MS analysis; assay type: ADME, tissue-based; parameters: dose 1 umol/kg; conditions: in vivo, inhaled_or_intranasal; in short: as §1
Lung [5] = assay: AUClast in Sprague-Dawley rat lung at 1 umol/kg, it administered as micronized powder measured up to 24 hrs post dose by electrospray LC-MS analysis; assay type: ADME, tissue-based; conditions: in vivo, inhaled_or_intranasal; in short: as §1
[6] = Ratio of drug uptake in Sprague-Dawley rat lung to plasma at 1 umol/kg, it administered as micronized powder measured up to 8 hrs post dose by electrospray LC-MS analysis; assay type: ADME; conditions: other tissue, inhaled_or_intranasal
[7] = Apparent permeability across apical to basolateral side in human Caco2 cells at 10 uM after 2 hrs by LC-MS/MS analysis; assay type: ADME, cell-based; conditions: Caco-2
[8] = Apparent permeability across basolateral to apical side in human Caco2 cells at 10 uM after 2 hrs by LC-MS/MS analysis; assay type: ADME, cell-based; conditions: Caco-2
[9] = Metabolic stability in human plasma assessed as compound remaining at 1 uM measured after 60 mins in presence of NADPH by LC-MS/MS analysis; assay type: ADME, cell-free; conditions: read-out: Stability
[10] = target: T1, Amine oxidase [flavin-containing] A (Homo sapiens, UniProt P21397); assay: Binding affinity to human monoamine oxidase A at 1 uM
T1 sequence (P21397 whole entry): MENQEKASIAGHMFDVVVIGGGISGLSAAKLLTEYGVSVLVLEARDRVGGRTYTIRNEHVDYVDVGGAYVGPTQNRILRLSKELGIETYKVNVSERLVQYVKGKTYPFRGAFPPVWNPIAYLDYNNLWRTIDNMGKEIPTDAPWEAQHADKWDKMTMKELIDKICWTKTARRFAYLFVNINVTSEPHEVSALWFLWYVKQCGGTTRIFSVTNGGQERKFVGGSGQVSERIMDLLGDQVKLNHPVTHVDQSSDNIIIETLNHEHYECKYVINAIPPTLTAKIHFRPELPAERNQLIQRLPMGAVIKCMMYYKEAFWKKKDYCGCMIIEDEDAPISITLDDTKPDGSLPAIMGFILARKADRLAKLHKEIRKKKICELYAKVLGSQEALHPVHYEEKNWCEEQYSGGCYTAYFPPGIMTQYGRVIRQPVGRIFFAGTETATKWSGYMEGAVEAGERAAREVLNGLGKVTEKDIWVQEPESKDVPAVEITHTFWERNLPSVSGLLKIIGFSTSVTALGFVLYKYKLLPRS
In short: (§2)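 Off-target screening panel of about 400 receptors, enzymes and ion channels, run at 1 μM. Result expressed as % binding.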

[11] = Inhibition of bovine retina PDE6 expressed insect sf9 cells by radiometric assay; parameters: species or system Bos taurus
[12] = target: Dual 3',5'-cyclic-AMP and -GMP phosphodiesterase 11A (Homo sapiens, UniProt Q9HCR9); assay: Inhibition of human recombinant PDE11A4 expressed insect sf9 cells by radiometric assay
In short: (§3)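 Human recombinant PDEs expressed in Sf9 cells, except PDE6 purified from bovine retina. Radiometric two-step method, modified from Thompson and Appleman. Five concentrations in duplicate, starting at 30 μM with 1:10 serial dilution, 1% final DMSO.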

Cytochrome P450 3A4 = Cytochrome P450 3A4 (Homo sapiens, UniProt P08684); assay: Binding affinity to human liver microsomes CYP3A4 at 1 uM; assay type: ADME; in short: as §2
[13] = target: High affinity cAMP-specific and IBMX-insensitive 3',5'-cyclic phosphodiesterase 8A (Homo sapiens, UniProt O60658); assay: Inhibition of human recombinant PDE8A1 expressed insect sf9 cells by radiometric assay; in short: as §3
[14] = target: High affinity 3',5'-cyclic-AMP phosphodiesterase 7A (Homo sapiens, UniProt Q13946); assay: Inhibition of human recombinant PDE7A expressed insect sf9 cells by radiometric assay; in short: as §3
[15] = MRTlast in Sprague-Dawley rat lung at 1 umol/kg, it administered as micronized powder measured up to 24 hrs post dose by electrospray LC-MS analysis; assay type: ADME, tissue-based; conditions: inhaled or intranasal; in short: as §1
[16] = target: cGMP-dependent 3',5'-cyclic phosphodiesterase (Homo sapiens, UniProt O00408); assay: Inhibition of human recombinant PDE2A expressed insect sf9 cells by radiometric assay; in short: as §3
[17] = Stability in human hepatocytes assessed as parent compound remaining at 10 uM after 60 mins by LC-MS/MS analysis; assay type: ADME, cell-based, Hepatocyte; conditions: read-out: Stability
In short: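 Pooled mixed-sex cryopreserved human hepatocytes (1 million cells/mL) in Leibovitz L-15 at 37 °C, compound at 10 μM in duplicate. Sampled at 0 and 60 min. Protein-free supernatant evaporated under nitrogen, reconstituted in mobile phase and analysed by LC−MS/MS. Cell-free medium incubation for 60 min as control.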

Plasma = assay: Tlast in Sprague-Dawley rat plasma at 1 umol/kg, it administered as micronized powder measured up to 24 hrs post dose by electrospray LC-MS analysis; assay type: ADME, cell-free; conditions: inhaled_or_intranasal; in short: as §1
[18] = target: cGMP-specific 3',5'-cyclic phosphodiesterase (Homo sapiens, UniProt O76074); assay: Inhibition of human recombinant PDE5A expressed insect sf9 cells by radiometric assay; in short: as §3
[19] = target: cAMP and cAMP-inhibited cGMP 3',5'-cyclic phosphodiesterase 10A (Homo sapiens, UniProt Q9Y233); assay: Inhibition of human recombinant PDE10A2 expressed insect sf9 cells by radiometric assay; in short: as §3
[20] = MRTlast in Sprague-Dawley rat plasma at 1 umol/kg, it administered as micronized powder measured up to 24 hrs post dose by electrospray LC-MS analysis; assay type: ADME, cell-free; conditions: inhaled or intranasal; in short: as §1
[21] = target: Voltage-gated inwardly rectifying potassium channel KCNH2 (Homo sapiens, UniProt Q12809); assay: Inhibition of human ERG at 1 uM
[22] = Protein binding in human plasma at 5 uM after 5 hrs by LC-MS/MS analysis; assay type: ADME, cell-free; conditions: read-out: PPB (converted)

Chain of cAMP and cAMP-inhibited cGMP 3',5'-cyclic phosphodiesterase 10A (Q9Y233 whole entry): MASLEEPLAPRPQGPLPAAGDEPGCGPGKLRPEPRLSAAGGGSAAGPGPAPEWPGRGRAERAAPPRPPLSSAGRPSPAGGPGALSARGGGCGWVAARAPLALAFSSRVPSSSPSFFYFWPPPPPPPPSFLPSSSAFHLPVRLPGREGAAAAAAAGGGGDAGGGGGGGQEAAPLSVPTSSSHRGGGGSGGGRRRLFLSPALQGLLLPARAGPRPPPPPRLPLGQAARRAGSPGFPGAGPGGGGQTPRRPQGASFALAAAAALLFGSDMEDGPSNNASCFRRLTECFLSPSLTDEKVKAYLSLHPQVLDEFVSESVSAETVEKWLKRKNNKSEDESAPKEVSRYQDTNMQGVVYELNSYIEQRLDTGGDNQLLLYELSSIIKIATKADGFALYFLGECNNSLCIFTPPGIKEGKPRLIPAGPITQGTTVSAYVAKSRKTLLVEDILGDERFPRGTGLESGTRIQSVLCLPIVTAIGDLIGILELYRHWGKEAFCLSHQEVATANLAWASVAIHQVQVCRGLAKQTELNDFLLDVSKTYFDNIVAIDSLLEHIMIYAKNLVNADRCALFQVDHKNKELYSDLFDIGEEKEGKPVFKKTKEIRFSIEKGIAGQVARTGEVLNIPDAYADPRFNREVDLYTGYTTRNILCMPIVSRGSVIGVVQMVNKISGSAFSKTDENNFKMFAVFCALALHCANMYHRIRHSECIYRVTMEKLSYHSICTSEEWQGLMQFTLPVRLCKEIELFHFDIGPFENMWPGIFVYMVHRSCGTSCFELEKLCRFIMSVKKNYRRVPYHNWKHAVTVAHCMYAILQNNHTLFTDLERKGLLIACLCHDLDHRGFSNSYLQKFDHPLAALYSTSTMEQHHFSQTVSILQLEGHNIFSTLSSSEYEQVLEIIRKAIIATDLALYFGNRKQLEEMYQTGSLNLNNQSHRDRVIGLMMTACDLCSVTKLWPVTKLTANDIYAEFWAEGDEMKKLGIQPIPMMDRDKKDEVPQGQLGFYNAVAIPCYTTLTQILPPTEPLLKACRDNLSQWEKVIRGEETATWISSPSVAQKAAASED
Chain of Cytochrome P450 3A4 (P08684 whole entry): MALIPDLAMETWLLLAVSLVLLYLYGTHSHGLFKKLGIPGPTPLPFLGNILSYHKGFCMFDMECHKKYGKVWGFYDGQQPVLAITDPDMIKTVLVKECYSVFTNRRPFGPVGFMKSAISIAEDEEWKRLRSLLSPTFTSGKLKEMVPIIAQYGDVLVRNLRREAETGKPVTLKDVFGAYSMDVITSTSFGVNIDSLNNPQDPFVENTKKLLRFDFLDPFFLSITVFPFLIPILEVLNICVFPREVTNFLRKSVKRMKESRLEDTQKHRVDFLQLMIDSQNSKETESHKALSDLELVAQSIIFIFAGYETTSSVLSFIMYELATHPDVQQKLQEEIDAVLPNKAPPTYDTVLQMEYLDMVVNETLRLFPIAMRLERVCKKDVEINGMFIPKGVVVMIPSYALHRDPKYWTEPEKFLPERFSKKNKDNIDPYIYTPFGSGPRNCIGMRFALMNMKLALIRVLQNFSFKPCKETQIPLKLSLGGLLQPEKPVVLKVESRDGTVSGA
Chain of cGMP-dependent 3',5'-cyclic phosphodiesterase (O00408 whole entry): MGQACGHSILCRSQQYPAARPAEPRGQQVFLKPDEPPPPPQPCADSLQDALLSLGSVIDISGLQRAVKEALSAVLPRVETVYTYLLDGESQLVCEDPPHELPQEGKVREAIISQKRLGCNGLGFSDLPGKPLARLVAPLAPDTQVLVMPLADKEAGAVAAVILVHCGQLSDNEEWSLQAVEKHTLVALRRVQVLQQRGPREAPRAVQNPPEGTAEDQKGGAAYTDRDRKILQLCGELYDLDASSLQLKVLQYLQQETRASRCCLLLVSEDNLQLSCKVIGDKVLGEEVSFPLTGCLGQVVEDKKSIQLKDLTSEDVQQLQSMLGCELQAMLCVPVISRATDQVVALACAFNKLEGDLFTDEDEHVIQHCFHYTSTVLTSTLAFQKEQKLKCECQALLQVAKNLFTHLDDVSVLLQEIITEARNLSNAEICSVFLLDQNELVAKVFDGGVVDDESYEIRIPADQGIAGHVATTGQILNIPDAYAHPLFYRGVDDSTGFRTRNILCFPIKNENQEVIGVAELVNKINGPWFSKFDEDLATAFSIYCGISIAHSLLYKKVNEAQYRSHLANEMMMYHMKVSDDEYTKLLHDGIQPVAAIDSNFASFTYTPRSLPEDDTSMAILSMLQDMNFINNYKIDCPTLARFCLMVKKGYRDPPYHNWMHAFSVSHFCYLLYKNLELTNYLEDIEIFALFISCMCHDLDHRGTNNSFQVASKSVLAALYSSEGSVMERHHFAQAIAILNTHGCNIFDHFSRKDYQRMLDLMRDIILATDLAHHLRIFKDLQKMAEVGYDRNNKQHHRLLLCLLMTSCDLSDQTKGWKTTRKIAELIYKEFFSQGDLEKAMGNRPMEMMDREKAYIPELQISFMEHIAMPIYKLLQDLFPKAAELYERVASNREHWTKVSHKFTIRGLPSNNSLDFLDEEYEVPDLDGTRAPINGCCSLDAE
Chain of Dual 3',5'-cyclic-AMP and -GMP phosphodiesterase 11A (Q9HCR9 whole entry): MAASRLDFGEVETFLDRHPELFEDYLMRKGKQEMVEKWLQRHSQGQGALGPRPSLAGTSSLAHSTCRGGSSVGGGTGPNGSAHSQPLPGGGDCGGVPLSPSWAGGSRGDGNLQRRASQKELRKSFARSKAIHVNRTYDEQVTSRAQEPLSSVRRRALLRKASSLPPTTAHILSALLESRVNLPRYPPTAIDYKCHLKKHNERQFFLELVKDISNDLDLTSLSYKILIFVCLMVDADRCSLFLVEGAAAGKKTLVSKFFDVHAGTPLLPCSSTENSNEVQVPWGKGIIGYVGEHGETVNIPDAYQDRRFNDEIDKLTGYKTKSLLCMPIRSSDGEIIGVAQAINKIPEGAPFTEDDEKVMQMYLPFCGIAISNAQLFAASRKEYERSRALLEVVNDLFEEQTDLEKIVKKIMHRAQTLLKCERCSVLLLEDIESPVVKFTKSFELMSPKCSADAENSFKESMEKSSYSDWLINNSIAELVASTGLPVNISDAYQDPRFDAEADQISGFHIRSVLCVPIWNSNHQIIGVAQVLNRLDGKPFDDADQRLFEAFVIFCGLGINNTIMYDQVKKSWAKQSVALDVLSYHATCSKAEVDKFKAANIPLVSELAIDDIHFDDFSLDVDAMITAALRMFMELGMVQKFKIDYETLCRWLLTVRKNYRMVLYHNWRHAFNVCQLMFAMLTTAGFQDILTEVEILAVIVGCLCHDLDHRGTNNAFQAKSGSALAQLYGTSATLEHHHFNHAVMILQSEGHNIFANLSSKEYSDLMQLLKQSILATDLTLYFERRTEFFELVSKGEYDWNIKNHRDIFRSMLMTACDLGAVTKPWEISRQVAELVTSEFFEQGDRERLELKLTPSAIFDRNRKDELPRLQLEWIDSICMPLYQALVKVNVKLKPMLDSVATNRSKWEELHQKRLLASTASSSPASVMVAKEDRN
Chain of High affinity 3',5'-cyclic-AMP phosphodiesterase 7A (Q13946 whole entry): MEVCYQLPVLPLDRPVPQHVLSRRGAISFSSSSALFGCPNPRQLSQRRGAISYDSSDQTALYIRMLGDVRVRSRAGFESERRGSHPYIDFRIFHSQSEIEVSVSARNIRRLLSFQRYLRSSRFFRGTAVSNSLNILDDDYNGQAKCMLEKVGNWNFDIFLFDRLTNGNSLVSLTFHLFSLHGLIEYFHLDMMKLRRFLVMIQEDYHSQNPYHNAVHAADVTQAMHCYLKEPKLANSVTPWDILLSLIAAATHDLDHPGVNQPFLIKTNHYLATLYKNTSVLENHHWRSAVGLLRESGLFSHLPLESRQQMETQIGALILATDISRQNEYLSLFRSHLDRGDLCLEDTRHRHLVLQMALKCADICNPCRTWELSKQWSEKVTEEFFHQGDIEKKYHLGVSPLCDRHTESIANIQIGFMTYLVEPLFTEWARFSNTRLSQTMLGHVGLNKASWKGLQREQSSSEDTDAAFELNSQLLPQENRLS
Chain of Voltage-gated inwardly rectifying potassium channel KCNH2 (Q12809 whole entry): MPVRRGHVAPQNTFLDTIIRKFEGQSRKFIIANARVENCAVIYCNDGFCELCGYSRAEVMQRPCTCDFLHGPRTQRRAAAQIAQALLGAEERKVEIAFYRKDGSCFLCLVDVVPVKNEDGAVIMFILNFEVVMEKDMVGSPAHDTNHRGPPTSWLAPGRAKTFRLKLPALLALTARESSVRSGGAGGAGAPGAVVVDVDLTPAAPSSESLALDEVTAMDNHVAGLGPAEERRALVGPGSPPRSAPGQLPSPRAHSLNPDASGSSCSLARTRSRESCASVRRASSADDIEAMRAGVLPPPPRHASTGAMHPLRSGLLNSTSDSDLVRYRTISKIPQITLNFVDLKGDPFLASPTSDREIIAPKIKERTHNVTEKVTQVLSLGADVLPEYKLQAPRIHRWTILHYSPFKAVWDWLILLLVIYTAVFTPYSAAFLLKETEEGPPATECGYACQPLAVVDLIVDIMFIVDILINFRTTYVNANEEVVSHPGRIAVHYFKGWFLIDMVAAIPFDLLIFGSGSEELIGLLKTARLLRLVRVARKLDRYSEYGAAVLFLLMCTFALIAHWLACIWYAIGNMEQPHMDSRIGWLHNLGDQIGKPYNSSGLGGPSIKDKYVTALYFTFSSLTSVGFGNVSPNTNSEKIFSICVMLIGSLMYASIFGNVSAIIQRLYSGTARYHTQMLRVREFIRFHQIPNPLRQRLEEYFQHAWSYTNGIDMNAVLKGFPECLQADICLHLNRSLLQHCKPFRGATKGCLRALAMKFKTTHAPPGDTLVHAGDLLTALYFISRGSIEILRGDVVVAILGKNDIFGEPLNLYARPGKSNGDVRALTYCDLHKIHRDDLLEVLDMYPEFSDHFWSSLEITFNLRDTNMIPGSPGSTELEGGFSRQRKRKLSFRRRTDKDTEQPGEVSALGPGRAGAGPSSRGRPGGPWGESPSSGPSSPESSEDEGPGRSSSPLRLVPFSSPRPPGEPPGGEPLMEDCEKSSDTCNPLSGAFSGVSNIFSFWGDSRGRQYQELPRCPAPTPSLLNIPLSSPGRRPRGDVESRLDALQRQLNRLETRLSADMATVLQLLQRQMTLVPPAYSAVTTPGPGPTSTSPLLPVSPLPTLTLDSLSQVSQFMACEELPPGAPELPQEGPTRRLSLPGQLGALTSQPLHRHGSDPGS

CN(C)C(=O)c1cccc(S(=O)(=O)N2CCS[C@H]2C(=O)O[C@@H](Cc2c(Cl)c[n+]([O-])cc2Cl)c2ccc(OC(F)F)c(OCC3CC3)c2)c1
half-life [1]: 4.39 h
Tmax [2]: 0.25 h
Tmax [3]: 4.98 min
inhibition (Rattus norvegicus): Dose-dependent effect
ED50 (Rattus norvegicus): 0.04 µmol/kg
Cmax (Lung [4]): 16.06 nmol/g
AUClast (Lung [5]): 65.27 nmol·h/g
Ratio [6]: 5152
Papp A→B at 2 h, 10 µM [7]: 0.42 ×10⁻⁶ cm/s
Papp B→A at 2 h, 10 µM [8]: 3.18 ×10⁻⁶ cm/s
remaining at 1 h, 1 µM [9]: 98%
Activity [10]: 94%
IC50 [11]: 5.78 µM
IC50 [12]: > 30 µM
Activity (Cytochrome P450 3A4): 84%
IC50 [13]: 3.56 µM
IC50 [14]: 0.66 µM
MRT last at 24 h [15]: 5.56 h
IC50 [16]: > 30 µM
remaining at 1 h, 10 µM [17]: 51%
Tlast (Plasma): 8 h
IC50 [18]: 4.61 µM
IC50 [19]: 0.81 µM
MRT last at 24 h [20]: 1.33 h
inhibition (INH) [21]: Not Active
fraction unbound at 5 h, 5 µM [22]: 0.0021

CN(C)C(=O)c1cccc(S(=O)(=O)N2CCC[C@H]2C(=O)O[C@@H](Cc2c(Cl)c[n+]([O-])cc2Cl)c2ccc(OC(F)F)c(OCC3CC3)c2)c1 (relative stereo)
half-life [1]: 5.18 h
Tmax [2]: 0.083 h
Tmax [3]: 4.98 min
inhibition (Rattus norvegicus): Dose-dependent effect
ED50 (Rattus norvegicus): 0.1 µmol/kg
Cmax (Lung [4]): 16.24 nmol/g
AUClast (Lung [5]): 49.65 nmol·h/g
Ratio [6]: 2261
Papp A→B at 2 h, 10 µM [7]: 0.48 ×10⁻⁶ cm/s
Papp B→A at 2 h, 10 µM [8]: 10.2 ×10⁻⁶ cm/s
remaining at 1 h, 1 µM [9]: 108%
Activity [10]: 76%
IC50 [11]: > 30 µM
IC50 [12]: > 30 µM
Activity (Cytochrome P450 3A4): 73%
IC50 [13]: 17 µM
IC50 [14]: 3.46 µM
MRT last at 24 h [15]: 4.52 h
IC50 [16]: > 30 µM
remaining at 1 h, 10 µM [17]: 78%
Tlast (Plasma): 8 h
IC50 [18]: 13.9 µM
IC50 [19]: 4.03 µM
MRT last at 24 h [20]: 1.08 h
inhibition (INH) [21]: Not Active
fraction unbound at 5 h, 5 µM [22]: 0.0035

— ChEMBL document CHEMBL4024768, “Discovery and Optimization of Thiazolidinyl and Pyrrolidinyl Derivatives as Inhaled PDE4 Inhibitors for Respiratory Diseases” (J Med Chem, 2017)
